Assay type in all cases: functional
Experiment [1] deals with Staphylococcus aureus. As to the kind of experiment: Antimicrobial activity against methicillin-susceptible Staphylococcus aureus ATCC 25923 after 18 hrs by broth microdilution method. The settings on record: ATCC 25923, 18 h. On the technique in general: Broth dilution looks for growth in wells or tubes with falling amounts of substance.
Experiment [2] has as its system Staphylococcus aureus. As to the kind of experiment: Antimicrobial activity against methicillin-susceptible Staphylococcus aureus ATCC 6538 after 18 hrs by broth microdilution method. The settings on record: ATCC 6538, 18 h.
The subject of experiment [3] is Staphylococcus aureus. Kind of experiment: Antimicrobial activity against Staphylococcus aureus Microbank 14001 after 18 hrs by broth microdilution method. The following applies: Microbank 14001, 18 h.
In experiment [4] the test system is Staphylococcus epidermidis. As to the kind of experiment: Antimicrobial activity against Staphylococcus epidermidis ATCC 12228 after 18 hrs by broth microdilution method. The following applies: ATCC 12228, 18 h.
For experiment [5], the system named is Bacillus subtilis. Kind of experiment: Antimicrobial activity against Bacillus subtilis […] after 18 hrs by broth microdilution method.
For experiment [6], the system named is Bacillus cereus. As to the kind of experiment: Antimicrobial activity against Bacillus cereus ATCC 10876 after 18 hrs by broth microdilution method. The following applies: ATCC 10876, 18 h.
Experiment [7] relates to Micrococcus luteus. As to the kind of experiment: Antimicrobial activity against Micrococcus luteus ATCC 10240 after 18 hrs by broth microdilution method. The settings on record: ATCC 10240, 18 h.
Experiment [8] relates to Staphylococcus aureus. As to the kind of experiment: Ratio of MBC for methicillin-susceptible Staphylococcus aureus ATCC 25923 to MIC for methicillin-susceptible Staphylococcus aureus ATCC 25923. An outline of the steps: (§1)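 MBC taken as lowest concentration giving >99.9% CFU reduction of the initial inoculum; value is MBC divided by MIC for the same strain.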
The test system of experiment [9] is Staphylococcus aureus. As to the kind of experiment: Ratio of MBC for methicillin-susceptible Staphylococcus aureus ATCC 6538 to MIC for methicillin-susceptible Staphylococcus aureus ATCC 6538. An outline of the steps:
as §1

In experiment [10] the test system is Staphylococcus aureus. Kind of experiment: Ratio of MBC for Staphylococcus aureus Microbank 14001 to MIC for Staphylococcus aureus Microbank 14001. The procedure, abridged: as §1
For experiment [11], the system named is Escherichia coli. As to the kind of experiment: Antimicrobial activity against Escherichia coli ATCC 25922 after 18 hrs by broth microdilution method. The settings on record: ATCC 25922, 18 h.
For experiment [12], the system named is Klebsiella pneumoniae. As to the kind of experiment: Antimicrobial activity against Klebsiella pneumoniae ATCC 13883 after 18 hrs by broth microdilution method. The following applies: ATCC 13883, 18 h.
Experiment [13] deals with Proteus mirabilis. Kind of experiment: Antimicrobial activity against Proteus mirabilis ATCC 12453 after 18 hrs by broth microdilution method. The following applies: ATCC 12453, 18 h.
Experiment [14] has as its system Pseudomonas aeruginosa. Kind of experiment: Antimicrobial activity against Pseudomonas aeruginosa ATCC 9027 after 18 hrs by broth microdilution method. The following applies: ATCC 9027, 18 h.

Our source for the MIC and Ratio values is ChEMBL document CHEMBL3421560, “Search for factors affecting antibacterial activity and toxicity of 1,2,4-triazole-ciprofloxacin hybrids” (Eur J Med Chem, 2015).

Converted amounts (≈) assume the structure as drawn.

As usually defined, the MIC is the lowest concentration found to suppress growth. A higher MIC goes with weaker potency. As for `O=C(O)c1cn(C2CC2)c2cc(N3CCN(Cn4nc(-c5cccc(O)c5)n(-c5ccc(Cl)cc5)c4=S)CC3)c(F)cc2c1=O`, the MIC worked out at 0.76 µM (≈ 0.492 µg/mL) in experiment [1]; 0.37 µM (≈ 0.239 µg/mL) in experiment [2]; 0.37 µM (≈ 0.239 µg/mL) in experiment [3]; 0.093 µM (≈ 0.0602 µg/mL) in experiment [4]; 0.093 µM (≈ 0.0602 µg/mL) in [5]; 0.18 µM (≈ 0.116 µg/mL) in [6]. Besides, the MIC in experiment [7] was determined as 1.51 µM (≈ 0.977 µg/mL); in experiment [11], 0.012 µM (≈ 0.00777 µg/mL); in experiment [12], 0.046 µM (≈ 0.0298 µg/mL); in experiment [13], 0.024 µM (≈ 0.0155 µg/mL); in experiment [14] it was 0.37 µM (≈ 0.239 µg/mL). Also, the Ratio entry in [8], in [9] and in [10] was “<=4” in each case.

`O=C(O)c1cn(C2CC2)c2cc(N3CCN(Cn4nc(-c5cccc(O)c5)n(Cc5ccc(Cl)cc5)c4=S)CC3)c(F)cc2c1=O`: the MIC amounted to 1.48 µM (≈ 0.979 µg/mL) in [1]; 1.48 µM (≈ 0.979 µg/mL) in experiment [2]; 1.48 µM (≈ 0.979 µg/mL) in experiment [3]; 0.18 µM (≈ 0.119 µg/mL) in [4]; 0.18 µM (≈ 0.119 µg/mL) in [5]; 0.18 µM (≈ 0.119 µg/mL) in experiment [6]. Besides, the MIC in experiment [7] is 2.95 µM (≈ 1.95 µg/mL); in [11], 0.023 µM (≈ 0.0152 µg/mL); in experiment [12] it was 0.18 µM (≈ 0.119 µg/mL); in [13] it was 0.023 µM (≈ 0.0152 µg/mL); in experiment [14], 0.36 µM (≈ 0.238 µg/mL). Besides, the Ratio result in experiment [8], in experiment [9] and in experiment [10] was “<=4” throughout.

For `O=C(O)c1cn(C2CC2)c2cc(N3CCN(Cn4nc(-c5ccc(O)cc5)n(-c5ccccc5)c4=S)CC3)c(F)cc2c1=O`, the MIC worked out at 1.6 µM (≈ 0.98 µg/mL) in experiment [1]; 0.39 µM (≈ 0.239 µg/mL) in experiment [2]; 0.39 µM (≈ 0.239 µg/mL) in experiment [3]; 0.098 µM (≈ 0.06 µg/mL) in experiment [4]; 0.024 µM (≈ 0.0147 µg/mL) in experiment [5]; 0.098 µM (≈ 0.06 µg/mL) in [6]. The MIC in [7] came out at 1.6 µM (≈ 0.98 µg/mL); in [11], 0.024 µM (≈ 0.0147 µg/mL); in experiment [12], 0.049 µM (≈ 0.03 µg/mL); in experiment [13], 0.049 µM (≈ 0.03 µg/mL); in [14], 0.2 µM (≈ 0.123 µg/mL). Also, the Ratio entry in experiment [8], in experiment [9] and in [10] was “<=4” throughout.

Consider `O=C(O)c1cn(C2CC2)c2cc(N3CCN(Cn4nc(-c5ccc(O)cc5)n(Cc5ccccc5)c4=S)CC3)c(F)cc2c1=O`, for which the minimal inhibitory concentration (MIC) in experiment [1] was 3.11 µM (≈ 1.95 µg/mL); in experiment [2], 1.56 µM (≈ 0.978 µg/mL); in [3] it was 1.56 µM (≈ 0.978 µg/mL); in [4] it was 0.19 µM (≈ 0.119 µg/mL); in experiment [5] it was 0.78 µM (≈ 0.489 µg/mL); in [6], 0.19 µM (≈ 0.119 µg/mL). In addition, the MIC worked out at 6.24 µM (≈ 3.91 µg/mL) in experiment [7]; 0.048 µM (≈ 0.0301 µg/mL) in experiment [11]; 0.19 µM (≈ 0.119 µg/mL) in experiment [12]; 0.024 µM (≈ 0.015 µg/mL) in [13]; 0.38 µM (≈ 0.238 µg/mL) in experiment [14]. The Ratio entry in experiment [8], in experiment [9] and in experiment [10] was “<=4” in each case.

For the compound `O=C(O)c1cn(C2CC2)c2cc(N3CCN(Cn4nc(-c5ccc(O)cc5)n(-c5ccc(Cl)cc5)c4=S)CC3)c(F)cc2c1=O`, the MIC in experiment [1] amounted to 0.76 µM (≈ 0.492 µg/mL); in experiment [2], 0.37 µM (≈ 0.239 µg/mL); in experiment [3], 0.093 µM (≈ 0.0602 µg/mL); in [4], 0.18 µM (≈ 0.116 µg/mL); in experiment [5] it was 0.046 µM (≈ 0.0298 µg/mL); in experiment [6] it was 0.18 µM (≈ 0.116 µg/mL). For the same compound, the MIC in [7] was found to be 1.51 µM (≈ 0.977 µg/mL); in experiment [11] it was 0.011 µM (≈ 0.00712 µg/mL); in experiment [12] it was 0.093 µM (≈ 0.0602 µg/mL); in experiment [13], 0.012 µM (≈ 0.00777 µg/mL); in experiment [14] it was 0.18 µM (≈ 0.116 µg/mL). Besides, the Ratio entry in experiment [8], in experiment [9] and in experiment [10] was “<=4” throughout.

Regarding `COc1ccc(Cn2c(-c3ccc(O)cc3)nn(CN3CCN(c4cc5c(cc4F)c(=O)c(C(=O)O)cn5C4CC4)CC3)c2=S)cc1`, the MIC in [1] worked out at 2.97 µM (≈ 1.95 µg/mL); in experiment [2], 0.75 µM (≈ 0.493 µg/mL); in [3] it was 0.75 µM (≈ 0.493 µg/mL); in [4], 1.49 µM (≈ 0.979 µg/mL); in [5], 0.18 µM (≈ 0.118 µg/mL); in experiment [6] it was 0.091 µM (≈ 0.0598 µg/mL). The MIC in [7] amounted to 5.95 µM (≈ 3.91 µg/mL); in [11] it was 0.046 µM (≈ 0.0302 µg/mL); in [12], 0.091 µM (≈ 0.0598 µg/mL); in [13], 0.091 µM (≈ 0.0598 µg/mL); in [14], 0.36 µM (≈ 0.236 µg/mL). Also, the Ratio result in experiment [8], in experiment [9] and in experiment [10] was “<=4” throughout.

For `CN[C@H](CC(C)C)C(=O)N[C@H]1C(=O)N[C@@H](CC(N)=O)C(=O)N[C@H]2C(=O)N[C@H]3C(=O)N[C@H](C(=O)N[C@H](C(=O)O)c4cc(O)cc(O)c4-c4cc3ccc4O)[C@H](O)c3ccc(c(Cl)c3)Oc3cc2cc(c3O[C@@H]2O[C@H](CO)[C@@H](O)[C@H](O)[C@H]2O[C@H]2C[C@](C)(N)[C@H](O)[C@H](C)O2)Oc2ccc(cc2Cl)[C@H]1O` [VANCOMYCIN], 0.68 µM (≈ 0.986 µg/mL) was the least that counted as inhibitory in experiment [3] (MIC).
